How the values were obtained:
Assay type in all cases: functional
NCI/ADR-RES = test: Cytotoxicity against human NCI/ADR-RES cells assessed as growth inhibition at 10 uM after 48 hrs by sulphorhodamine B assay; conditions: read-out: GI
How it was run: (§1)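 NCI-60 one-dose screen per the NCI Drug Evaluation Branch protocol. Cells given a single 10 µM concentration with 48 h continuous exposure. Growth estimated by sulphorhodamine B protein assay. Result expressed as percentage growth inhibition relative to untreated growth.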

PC-3 = test: Cytotoxicity against human PC3 cells assessed as growth inhibition at 10 uM after 48 hrs by sulphorhodamine B assay; conditions: PC-3, 48 h, read-out: GI; how it was run: as §1
[1] = Cytotoxicity against human EKVX cells assessed as growth inhibition at 10 uM after 48 hrs by sulphorhodamine B assay; conditions: read-out: GI; how it was run: as §1
M14 = test: Cytotoxicity against human M14 cells assessed as growth inhibition at 10 uM after 48 hrs by sulphorhodamine B assay; conditions: M14, 48 h, read-out: GI; how it was run: as §1
SNB-19 = test: Cytotoxicity against human SNB19 cells assessed as growth inhibition at 10 uM after 48 hrs by sulphorhodamine B assay; conditions: SNB-19, 48 h, read-out: GI; how it was run: as §1
U-251 = test: Cytotoxicity against human U251 cells assessed as growth inhibition at 10 uM after 48 hrs by sulphorhodamine B assay; conditions: U-251, 48 h, read-out: GI; how it was run: as §1
UACC-62 = test: Cytotoxicity against human UACC62 cells assessed as growth inhibition at 10 uM after 48 hrs by sulphorhodamine B assay; conditions: UACC-62, 48 h, read-out: GI; how it was run: as §1
HT-29 = test: Cytotoxicity against human HT-29 cells assessed as growth inhibition at 10 uM after 48 hrs by sulphorhodamine B assay; conditions: HT-29, 48 h, read-out: GI; how it was run: as §1
UO-31 = test: Cytotoxicity against human UO31 cells assessed as growth inhibition at 10 uM after 48 hrs by sulphorhodamine B assay; conditions: UO-31, 48 h, read-out: GI; how it was run: as §1
MCF7 = test: Cytotoxicity against human MCF7 cells assessed as growth inhibition at 10 uM after 48 hrs by sulphorhodamine B assay; conditions: MCF7, 48 h, read-out: GI; how it was run: as §1
MDA-MB-468 = test: Cytotoxicity against human MDA-MB-468 cells assessed as growth inhibition at 10 uM after 48 hrs by sulphorhodamine B assay; conditions: MDA-MB-468, 48 h, read-out: GI; how it was run: as §1
Hs-578T = test: Cytotoxicity against human Hs578T cells assessed as growth inhibition at 10 uM after 48 hrs by sulphorhodamine B assay; conditions: read-out: GI; how it was run: as §1
MOLT-4 = test: Cytotoxicity against human MOLT4 cells assessed as growth inhibition at 10 uM after 48 hrs by sulphorhodamine B assay; conditions: MOLT-4, 48 h, read-out: GI; how it was run: as §1
RPMI-8226 = test: Cytotoxicity against human RPMI8226 cells assessed as growth inhibition at 10 uM after 48 hrs by sulphorhodamine B assay; conditions: RPMI-8226, 48 h, read-out: GI; how it was run: as §1
A549 = test: Cytotoxicity against human A549 cells assessed as growth inhibition at 10 uM after 48 hrs by sulphorhodamine B assay; conditions: A549, 48 h, read-out: GI; how it was run: as §1
IGROV-1 = test: Cytotoxicity against human IGROV1 cells assessed as growth inhibition at 10 uM after 48 hrs by sulphorhodamine B assay; conditions: IGROV-1, 48 h, read-out: GI; how it was run: as §1
RXF 393 = test: Cytotoxicity against human RXF393 cells assessed as growth inhibition at 10 uM after 48 hrs by sulphorhodamine B assay; conditions: RXF 393, 48 h, read-out: GI; how it was run: as §1
OVCAR-4 = test: Cytotoxicity against human OVCAR4 cells assessed as growth inhibition at 10 uM after 48 hrs by sulphorhodamine B assay; conditions: OVCAR-4, 48 h, read-out: GI; how it was run: as §1
K562 = test: Cytotoxicity against human K562 cells assessed as growth inhibition at 10 uM after 48 hrs by sulphorhodamine B assay; conditions: K562, 48 h, read-out: GI; how it was run: as §1
SK-MEL-2 = test: Cytotoxicity against human SK-MEL-2 cells assessed as growth inhibition at 10 uM after 48 hrs by sulphorhodamine B assay; conditions: SK-MEL-2, 48 h, read-out: GI; how it was run: as §1
HL-60(TB) = test: Cytotoxicity against human HL-60(TB) cells assessed as growth inhibition at 10 uM after 48 hrs by sulphorhodamine B assay; conditions: HL-60, 48 h, read-out: GI
How it was run: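 NCI-60 one-dose primary screen run to the Drug Evaluation Branch protocol. Cells are exposed to a single 10 µM concentration for 48 h continuously, and growth is read by SRB protein assay. Data are reported as percent growth of treated cells, expressed as % growth inhibition.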

OVCAR-5 = test: Cytotoxicity against human OVCAR5 cells assessed as growth inhibition at 10 uM after 48 hrs by sulphorhodamine B assay; conditions: OVCAR-5, 48 h, read-out: GI; how it was run: as §1
DU-145 = test: Cytotoxicity against human DU145 cells assessed as growth inhibition at 10 uM after 48 hrs by sulphorhodamine B assay; conditions: DU-145, 48 h, read-out: GI; how it was run: as §1
SK-OV-3 = test: Cytotoxicity against human SKOV3 cells assessed as growth inhibition at 10 uM after 48 hrs by sulphorhodamine B assay; conditions: SK-OV-3, 48 h, read-out: GI; how it was run: as §1
NCI-H23 = test: Cytotoxicity against human NCI-H23 cells assessed as growth inhibition at 10 uM after 48 hrs by sulphorhodamine B assay; conditions: NCI-H23, 48 h, read-out: GI; how it was run: as §1
HOP-92 = test: Cytotoxicity against human HOP92 cells assessed as growth inhibition at 10 uM after 48 hrs by sulphorhodamine B assay; conditions: HOP-92, 48 h, read-out: GI; how it was run: as §1
CCRF-CEM = test: Cytotoxicity against human CCRF-CEM cells assessed as growth inhibition at 10 uM after 48 hrs by sulphorhodamine B assay; conditions: read-out: GI; how it was run: as §1
MDA-MB-435 = test: Cytotoxicity against human MDA-MB-435 cells assessed as growth inhibition at 10 uM after 48 hrs by sulphorhodamine B assay; conditions: MDA-MB-435, 48 h, read-out: GI; how it was run: as §1
SK-MEL-5 = test: Cytotoxicity against human SK-MEL-5 cells assessed as growth inhibition at 10 uM after 48 hrs by sulphorhodamine B assay; conditions: SK-MEL-5, 48 h, read-out: GI; how it was run: as §1
HCT-116 = test: Cytotoxicity against human HCT116 cells assessed as growth inhibition at 10 uM after 48 hrs by sulphorhodamine B assay; conditions: HCT-116, 48 h, read-out: GI; how it was run: as §1
SF-268 = test: Cytotoxicity against human SF268 cells assessed as growth inhibition at 10 uM after 48 hrs by sulphorhodamine B assay; conditions: SF-268, 48 h, read-out: GI; how it was run: as §1
HCT-15 = test: Cytotoxicity against human HCT15 cells assessed as growth inhibition at 10 uM after 48 hrs by sulphorhodamine B assay; conditions: HCT-15, 48 h, read-out: GI; how it was run: as §1
SF-295 = test: Cytotoxicity against human SF295 cells assessed as growth inhibition at 10 uM after 48 hrs by sulphorhodamine B assay; conditions: SF-295, 48 h, read-out: GI; how it was run: as §1
SR = test: Cytotoxicity against human SR cells assessed as growth inhibition at 10 uM after 48 hrs by sulphorhodamine B assay; conditions: read-out: GI; how it was run: as §1
LOX IMVI = test: Cytotoxicity against human LOXIMVI cells assessed as growth inhibition at 10 uM after 48 hrs by sulphorhodamine B assay; conditions: read-out: GI; how it was run: as §1
SNB-75 = test: Cytotoxicity against human SNB75 cells assessed as growth inhibition at 10 uM after 48 hrs by sulphorhodamine B assay; conditions: SNB-75, 48 h, read-out: GI; how it was run: as §1
T47D = test: Cytotoxicity against human T47D cells assessed as growth inhibition at 10 uM after 48 hrs by sulphorhodamine B assay; conditions: read-out: GI; how it was run: as §1
NCI-H522 = test: Cytotoxicity against human NCI-H522 cells assessed as growth inhibition at 10 uM after 48 hrs by sulphorhodamine B assay; conditions: NCI-H522, 48 h, read-out: GI; how it was run: as §1
ACHN = test: Cytotoxicity against human ACHN cells assessed as growth inhibition at 10 uM after 48 hrs by sulphorhodamine B assay; conditions: read-out: GI; how it was run: as §1
A498 = test: Cytotoxicity against human A498 cells assessed as growth inhibition at 10 uM after 48 hrs by sulphorhodamine B assay; conditions: A498, 48 h, read-out: GI; how it was run: as §1
CAKI-1 = test: Cytotoxicity against human Caki1 cells assessed as growth inhibition at 10 uM after 48 hrs by sulphorhodamine B assay; conditions: CAKI-1, 48 h, read-out: GI; how it was run: as §1

Measured: inhibition of growth at 10 µM

COc1ccc(-c2c3c(nc4ncn5ncnc5c24)C(C)CCC3)cc1 (stereo unspecified)
17.8%: SR
10.6%: IGROV-1
18.3%: UACC-62
31%: RPMI-8226
19%: MOLT-4
15%: LOX IMVI
13%: PC-3
13.5%: A498
< 10%: all other assays above

From ChEMBL document CHEMBL2375313, “Synthesis, in vitro antitumor evaluation and DNA-binding study of novel tetrahydroquinolines and some derived tricyclic and tetracyclic ring systems” (Eur J Med Chem, 2013)
